Converted amounts (≈) assume the structure as drawn.
Assays:
[1] = tested on: Onchocerca lienalis; experiment: WHO-TDR: Onchocerciasis; type: functional; design: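 at 12.5 µM on microfilariae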
How it was run: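 A diverse library of 10,000 compounds from Life Chemicals, filtered for drug-likeness and reactive groups, was screened against whole microfilariae of Onchocerca ochengi or Onchocerca lienalis. These animal pathogens served as stand-ins for the human parasite. Activity is given as percent inhibition and as IC50.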

[2] = tested on: Plasmodium falciparum K1; experiment: WHO-TDR: Malaria; type: functional, organism-based, Homo sapiens; details: Erythrocyte
How it was run: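 Antiplasmodial potency, expressed as IC50, was measured in a whole-organism assay on intra-erythrocytic Plasmodium falciparum K1 in human red blood cells. The screened library held 10,000 diverse compounds from Life Chemicals.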

[3] = tested on: Trypanosoma brucei brucei; experiment: WHO-TDR: Human African Trypanosomiasis (HAT); type: functional, organism-based; details: Squib-427
How it was run: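 Antiparasitic potency is reported as IC50. The screen covered 10,000 compounds from a diverse Life Chemicals library, filtered for drug-likeness and reactive groups, tested on whole bloodstream-form Trypanosoma brucei of the Squib 427 strain.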

[4] = WHO-TDR: Cytotoxicity; type: toxicity, cell-based; details: human, MRC5 cells
[5] = tested on: Trypanosoma cruzi; experiment: WHO-TDR: Chagas disease; type: functional, organism-based, Homo sapiens; details: MRC5
How it was run: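 A diverse library of 10,000 compounds from Life Chemicals, filtered for drug-likeness and reactive groups, was screened against intracellular amastigotes of Trypanosoma cruzi Tulahuen CL2 beta-galactosidase strain. The parasites were grown in MRC-5SV2 human lung fibroblast host cells, and a reference drug served as positive control under previously published standard procedures. Antiparasitic potency is given as IC50.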

[6] = tested on: Leishmania infantum; experiment: WHO-TDR: Leishmaniasis; type: functional, organism-based, Mus musculus; details: Macrophage
How it was run: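 Antiparasitic potency, reported as IC50, was measured against intracellular Leishmania infantum amastigotes. The parasite strain was MHOM/MA(BE)/67, and murine peritoneal macrophages served as host cells for the screen of a 10,000-compound diverse library from Life Chemicals.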

[7] = tested on: Schistosoma mansoni; experiment: WHO-TDR: Schistosomiasis; type: functional; design: concentration or dose not given beside the values
How it was run: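 A diverse library of 10,000 compounds from Life Chemicals, filtered for drug-likeness and reactive groups, was screened against whole larval and/or adult Schistosoma mansoni worms of the Puerto Rican strain. Previously published standard procedures were followed, with a reference drug as positive control. Activity is given as percent inhibition and as IC50.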

Row | SMILES | % Inhibition [1] | IC50 [2] | IC50 [3] | IC50 [4] | IC50 [5] | IC50 [6] | % Inhibition [7]
1 | O=S(=O)(NCC(c1cccnc1)N1CCN(c2ccccc2F)CC1)c1cc(F)ccc1F (stereo not given) | 0% | 4.27 µg/mL (≈ 8.96 µM) | 4.74 µg/mL (≈ 9.95 µM) | > 14.3 µg/mL | 0.265 µg/mL (≈ 0.556 µM) | > 14.3 µg/mL | 0%
2 | COc1ccccc1N1CCN(C(CNS(=O)(=O)c2cccs2)c2cccnc2)CC1 (stereo not given) | 66.7% | 6.66 µg/mL (≈ 14.5 µM) | > 13.8 µg/mL | > 13.8 µg/mL | 0.559 µg/mL (≈ 1.22 µM) | > 13.8 µg/mL | 0%
3 | O=C(CSc1ccc2nnc(-c3ccccn3)n2n1)NCC1CCCO1 (stereo not given) | 0% | 3.16 µg/mL (≈ 8.53 µM) | 3.3 µg/mL (≈ 8.9 µM) | > 11.1 µg/mL | 5.24 µg/mL (≈ 14.1 µM) | 0.392 µg/mL (≈ 1.06 µM) | 0%
4 | CCOC(=O)c1c(NC(=O)Cn2c(-n3nc(C)cc3C)nc(CC)cc2=O)sc2c1CCC2 | 0% | 4.68 µg/mL (≈ 9.97 µM) | > 14.1 µg/mL | > 14.1 µg/mL | 0.749 µg/mL (≈ 1.6 µM) | 4.56 µg/mL (≈ 9.71 µM) | 0%
5 | O=S(=O)(NCC(c1cccnc1)N1CCN(Cc2ccccc2)CC1)c1ccc(Cl)cc1 (stereo not given) | 0% | 2.18 µg/mL (≈ 4.63 µM) | > 14.1 µg/mL | > 14.1 µg/mL | 0.633 µg/mL (≈ 1.34 µM) | > 14.1 µg/mL | 0%
6 | CN(C)CCN(C(=O)CCSc1ccccc1)c1nc2c(Cl)cccc2s1 | 0% | 3.39 µg/mL (≈ 8.08 µM) | 4.33 µg/mL (≈ 10.3 µM) | > 13.7 µg/mL | 4.15 µg/mL (≈ 9.88 µM) | > 13.7 µg/mL | 75%
7 | COc1ccc(C(=O)Nc2nnc(SCC(=O)NCc3ccccc3Cl)s2)c(OC)c1 | 0% | 3.64 µg/mL (≈ 7.61 µM) | 4.66 µg/mL (≈ 9.73 µM) | > 14.4 µg/mL | > 14.4 µg/mL | > 14.4 µg/mL | 100%
8 | CCNc1cc(C)nc(Nc2ccc(NC(=O)CC3CCCC3)cc2)n1 | -1% | 2.4 µg/mL (≈ 6.79 µM) | 3.39 µg/mL (≈ 9.6 µM) | 3.23 µg/mL (≈ 9.13 µM) | 0.299 µg/mL (≈ 0.846 µM) | 3.43 µg/mL (≈ 9.71 µM) | 66.7%
9 | O=C(CSc1ccc2nnc(-c3ccncc3)n2n1)c1ccc(Cl)cc1 | 0% | 1.82 µg/mL (≈ 4.75 µM) | 0.35 µg/mL (≈ 0.917 µM) | 4.28 µg/mL (≈ 11.2 µM) | 0.425 µg/mL (≈ 1.11 µM) | 4.72 µg/mL (≈ 12.4 µM) | 0%
10 | COC(=O)c1ccc(NC(=O)CSc2nnc(NC(=O)c3cc(Cl)ccc3OC)s2)cc1 | 0% | 0.324 µg/mL (≈ 0.657 µM) | 0.435 µg/mL (≈ 0.882 µM) | 4.1 µg/mL (≈ 8.31 µM) | 4.49 µg/mL (≈ 9.11 µM) | 4.24 µg/mL (≈ 8.61 µM) | 16.7%
11 | C=CCn1/c(=N/C(=O)c2ccccc2I)sc2cc(S(C)(=O)=O)ccc21 | 20% | > 15 µg/mL | > 15 µg/mL | > 15 µg/mL | > 15 µg/mL | > 15 µg/mL | 100%
12 | O=C(Cc1ccccc1)Nc1nnc(SCC(=O)NC2CCCC2)s1 | 6.7% | 0.609 µg/mL (≈ 1.62 µM) | 0.382 µg/mL (≈ 1.01 µM) | 3.82 µg/mL (≈ 10.1 µM) | 4.16 µg/mL (≈ 11.1 µM) | 3.96 µg/mL (≈ 10.5 µM) | 0%
13 | O=C(Nc1nnc(SCc2ccccc2Cl)s1)C1CCCCC1 | 0% | 1.45 µg/mL (≈ 3.95 µM) | 0.356 µg/mL (≈ 0.967 µM) | > 11 µg/mL | 4.94 µg/mL (≈ 13.4 µM) | 5.1 µg/mL (≈ 13.9 µM) | 0%
14 | CCN(CC)c1ccc(NC(=O)Cc2csc(NC(=O)c3cc(OC)cc(OC)c3)n2)c(C)c1 | 20% | 4.28 µg/mL (≈ 8.87 µM) | 0.493 µg/mL (≈ 1.02 µM) | > 14.5 µg/mL | 1 µg/mL (≈ 2.08 µM) | 4.69 µg/mL (≈ 9.71 µM) | 0%
15 | CCOC(=O)CNC(=O)CSc1nnc(NC(=O)c2ccccc2Cl)s1 | 13.3% | 0.848 µg/mL (≈ 2.04 µM) | 0.237 µg/mL (≈ 0.572 µM) | 3.81 µg/mL (≈ 9.19 µM) | 4.41 µg/mL (≈ 10.6 µM) | 4.16 µg/mL (≈ 10 µM) | 0%
16 | O=C(CSc1nc2ccccc2nc1O)Nc1ccccc1C(=O)c1ccccc1 | 26.7% | > 12.5 µg/mL | > 12.5 µg/mL | > 12.5 µg/mL | > 12.5 µg/mL | 1.97 µg/mL (≈ 4.75 µM) | 0%
17 | CC(C)(C)C(=O)Nc1nnc(SCC(=O)Nc2ccc(Cl)c(Cl)c2)s1 | 0% | 1.13 µg/mL (≈ 2.69 µM) | 0.456 µg/mL (≈ 1.09 µM) | 2.84 µg/mL (≈ 6.78 µM) | 4.66 µg/mL (≈ 11.1 µM) | 4.51 µg/mL (≈ 10.7 µM) | 0%
18 | CC(C)c1ccc2nc(NC(=O)c3ccc(C#N)cc3)sc2c1 | 0% | > 7 µg/mL | 0.312 µg/mL (≈ 0.971 µM) | > 7 µg/mL | > 7 µg/mL | > 7 µg/mL | 0%
19 | CCOc1ccc2nc(N(CCN(C)C)C(=O)c3cc4ccccc4cc3OC)sc2c1 | 0% | 1.82 µg/mL (≈ 4.04 µM) | 0.35 µg/mL (≈ 0.779 µM) | 4.28 µg/mL (≈ 9.53 µM) | 0.425 µg/mL (≈ 0.945 µM) | 4.72 µg/mL (≈ 10.5 µM) | 0%
20 | Cc1c(Cl)ccc2sc(NC(=O)c3ccc(N(C)C)cc3)nc12 | 50% | > 10.4 µg/mL | > 10.4 µg/mL | > 10.4 µg/mL | > 10.4 µg/mL | > 10.4 µg/mL | 0%
21 | O=C(CSc1nnc(NC(=O)c2cccs2)s1)NCc1ccccc1Cl | 13.3% | 1.2 µg/mL (≈ 2.82 µM) | 0.383 µg/mL (≈ 0.902 µM) | 4.21 µg/mL (≈ 9.91 µM) | 4.32 µg/mL (≈ 10.2 µM) | 5.12 µg/mL (≈ 12 µM) | 16.7%
22 | COc1ccc(Cl)cc1NC(=O)CSc1nnc(NC(=O)Cc2ccc(F)cc2)s1 | 0% | > 8.44 µg/mL | > 8.44 µg/mL | > 8.44 µg/mL | > 8.44 µg/mL | 2.73 µg/mL (≈ 5.85 µM) | 100%
23 | CCN(CC)c1cc(C)nc(Nc2ccc(NS(=O)(=O)c3ccc(C)cc3C)cc2)n1 | -1% | 0.357 µg/mL (≈ 0.812 µM) | 0.429 µg/mL (≈ 0.976 µM) | 1.51 µg/mL (≈ 3.43 µM) | 0.324 µg/mL (≈ 0.737 µM) | 4.27 µg/mL (≈ 9.71 µM) | 100%
24 | CCn1/c(=N\C(=O)c2ccc(C(C)=O)cc2)sc2cc(C)ccc21 | 80% | > 10.2 µg/mL | > 10.2 µg/mL | > 10.2 µg/mL | 0.321 µg/mL (≈ 0.948 µM) | > 10.2 µg/mL | 0%
25 | O=C(CCS(=O)(=O)c1ccccc1)Nc1nc(-c2cccc3ccccc23)cs1 | 6.7% | 0.126 µg/mL (≈ 0.297 µM) | 3.87 µg/mL (≈ 9.15 µM) | 1.67 µg/mL (≈ 3.96 µM) | 0.657 µg/mL (≈ 1.55 µM) | 4.06 µg/mL (≈ 9.62 µM) | 0%

Reference: ChEMBL document CHEMBL2093137, “WHO-TDR NTD Screening”
